Test results taken from ChEMBL document CHEMBL4130438, “6,7-Seco-ent-Kauranoids Derived from Oridonin as Potential Anticancer Agents” (J Nat Prod, 2017).
Activity calls are given as the source filed them. The calls are words filed in the database; no cut-off is given here.

Experiments:
MCF7 [1] = experiment: Cell cycle arrest in human MCF7 cells assessed as accumulation at S phase at 1 uM after 48 hrs by propidium iodide staining based flow cytometry (reference value: 17.01%); type: functional
MCF7 [2] = experiment: Induction of apoptosis in human MCF7 cells assessed as viable cells at 2 uM after 24 hrs by Annexin-V FITC/propidium iodide staining based flow cytometry (reference value: 97.5%); type: functional; settings: MCF7, 24 h, read-out: Activity
Bel-7402 = experiment: Antiproliferative activity against human Bel7402 cells after 72 hrs by MTT assay; type: functional, cell-based; settings: Bel-7402, 72 h
Method in brief: (§1)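 Cells pre-incubated 24 h at 37 °C, 5% CO2 in 96-well plates, then exposed to a range of compound concentrations (DMSO ≤0.25%) for 72 h. Viable cells read by MTT colour at 570 nm. Performed in quadruplicate, repeated three times. IC50 reported as means ± SD, n = 3.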

MCF7 [3] = experiment: Induction of apoptosis in human MCF7 cells assessed as early apoptotic cells at 0.50 uM after 24 hrs by Annexin-V FITC/propidium iodide staining based flow cytometry (reference value: 1.60%); type: functional
H22 [4] = experiment: Antitumor activity against […] cells xenografted in ICR mouse assessed as inhibition of tumor volume at 20 mg/kg, iv qd administered for 14 consecutive days measured every 2 days relative to control; type: functional; settings: 14 days
Method in brief: (§2)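 Male ICR mice, five weeks old, implanted s.c. in the right flank with 1 × 10^6 H22 cells. After 7 days, randomised into groups of eight. Given i.v. once daily for 14 days, 10 or 20 mg/kg in 10% DMF/2% poloxamer/88% saline; negative controls received 0.9% saline i.v., positive control 20 mg/kg oridonin. Body weight and tumour volume (L × W²/2) recorded every 2 days. Tumours excised and weighed at sacrifice; inhibition (%) = (1 − treated/control mean tumour weight) × 100.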

MCF7 [5] = experiment: Induction of apoptosis in human MCF7 cells assessed as late apoptotic cells at 0.50 uM after 24 hrs by Annexin-V FITC/propidium iodide staining based flow cytometry (reference value: 0.290%); type: functional
MCF7 [6] = experiment: Induction of apoptosis in human MCF7 cells assessed as early apoptotic cells at 0.25 uM after 24 hrs by Annexin-V FITC/propidium iodide staining based flow cytometry (reference value: 1.60%); type: functional
MCF7 [7] = experiment: Cell cycle arrest in human MCF7 cells assessed as accumulation at G1 phase at 1 uM after 48 hrs by propidium iodide staining based flow cytometry (reference value: 70.27%); type: functional
MCF7 [8] = experiment: Cytotoxicity against human MCF7 cells assessed as decrease in cell viability after 24 hrs by LDH release assay; type: functional, cell-based
Method in brief: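 MCF-7 and Bel-7402 cells seeded at ~5 × 10^3 per well for 24 h, then exposed to compounds. LDH released into the medium measured with CytoTox-ONE reagent (10 min, ambient temperature) followed by stop solution. Fluorescence read at ex 560/em 590 nm.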

MCF7 [9] = experiment: Cell cycle arrest in human MCF7 cells assessed as accumulation at G2/M phase at 0.50 uM after 48 hrs by propidium iodide staining based flow cytometry (reference value: 12.72%); type: functional
MCF7 [10] = experiment: Cell cycle arrest in human MCF7 cells assessed as accumulation at G1 phase at 0.25 uM after 48 hrs by propidium iodide staining based flow cytometry (reference value: 70.27%); type: functional
MCF7 [11] = experiment: Cell cycle arrest in human MCF7 cells assessed as accumulation at G2/M phase after 48 hrs by propidium iodide staining based flow cytometry; type: functional
MCF7 [12] = experiment: Induction of apoptosis in human MCF7 cells assessed as late apoptotic cells at 0.25 uM after 24 hrs by Annexin-V FITC/propidium iodide staining based flow cytometry (reference value: 0.290%); type: functional
MCF7 [13] = experiment: Cell cycle arrest in human MCF7 cells assessed as accumulation at S phase at 0.25 uM after 48 hrs by propidium iodide staining based flow cytometry (reference value: 17.01%); type: functional
MGC-803 = experiment: Antiproliferative activity against human MGC803 cells after 72 hrs by MTT assay; type: functional, cell-based; settings: MGC-803, 72 h; method in brief: as §1
MCF7 [14] = experiment: Induction of apoptosis in human MCF7 cells assessed as late apoptotic cells at 1 uM after 24 hrs by Annexin-V FITC/propidium iodide staining based flow cytometry (reference value: 0.290%); type: functional
MCF7 [15] = experiment: Induction of apoptosis in human MCF7 cells assessed as late apoptotic cells at 2 uM after 24 hrs by Annexin-V FITC/propidium iodide staining based flow cytometry (reference value: 0.290%); type: functional
H22 [16] = experiment: Antitumor activity against […] cells xenografted in ICR mouse assessed as decrease in tumor weight at 10 to 20 mg/kg, iv qd administered for 14 consecutive days measured every 2 days; type: functional, organism-based; method in brief: as §2
MCF7 [17] = experiment: Induction of apoptosis in human MCF7 cells assessed as necrotic cells at 0.25 uM after 24 hrs by Annexin-V FITC/propidium iodide staining based flow cytometry (reference value: 0.610%); type: functional
MCF7 [18] = experiment: Cell cycle arrest in human MCF7 cells assessed as accumulation at S phase at 0.50 uM after 48 hrs by propidium iodide staining based flow cytometry (reference value: 17.01%); type: functional
MCF7 [19] = experiment: Induction of apoptosis in human MCF7 cells assessed as viable cells at 1 uM after 24 hrs by Annexin-V FITC/propidium iodide staining based flow cytometry (reference value: 97.5%); type: functional; settings: MCF7, 24 h, read-out: Activity
K562 = experiment: Antiproliferative activity against human K562 cells after 72 hrs by MTT assay; type: functional, cell-based; settings: K562, 72 h; method in brief: as §1
MCF7 [20] = experiment: Induction of apoptosis in human MCF7 cells assessed as necrotic cells at 2 uM after 24 hrs by Annexin-V FITC/propidium iodide staining based flow cytometry (reference value: 0.610%); type: functional
MCF7 [21] = experiment: Inhibition of colony formation in human MCF7 cells up to 600 nM incubated for 24 hrs followed by removal of media measured after 10 days by crystal violet staining based microscopy; type: functional, cell-based
Method in brief: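 300 MCF-7 cells per well plated and incubated overnight, then exposed for 24 h to graded concentrations in DMSO (DMSO-only control). Medium removed and cells grown 10 days. Fixed in methanol 15 min, stained with 0.1% crystal violet 15 min; colonies of >50 cells counted. At least three independent experiments.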

MCF7 [22] = experiment: Induction of apoptosis in human MCF7 cells assessed as decrease in mitochondrial membrane potential measured after 36 hrs by JC-1 staining based fluorescence microscopy; type: functional, cell-based
Method in brief: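 MCF-7 cells treated 36 h across a range of concentrations, then loaded with 10 μg/mL JC-1 for 30 min at 37 °C and washed in PBS. Monomer fluorescence read at ex 490/em 535 nm and aggregate fluorescence at ex 525/em 600 nm, by plate reader or fluorescence microscopy. Run in triplicate.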

MCF7 [23] = experiment: Cell cycle arrest in human MCF7 cells assessed as accumulation at S phase at 2 uM after 48 hrs by propidium iodide staining based flow cytometry (reference value: 17.01%); type: functional
MCF7 [24] = experiment: Cell cycle arrest in human MCF7 cells assessed as accumulation at G2/M phase at 0.25 uM after 48 hrs by propidium iodide staining based flow cytometry (reference value: 12.72%); type: functional
KB 3-1 = experiment: Antiproliferative activity against human KB-3-1 cells after 48 hrs by MTT assay; type: functional, cell-based

For `C=C1C(=O)[C@@]23C(=O)OC[C@]4(C=CCC(C)(C)[C@H]4C=O)[C@@H]2CC[C@@H]1[C@H]3OC(=O)c1ccc(F)cc1`, the Activity (MCF7 [1]) was 15.43%, the viability at 2 µM (MCF7 [2]) was 58.6% and the IC50 (Bel-7402) was 1800 nM. The Activity (MCF7 [3]) was 9.75%, the inhibition in vivo at 20 mg/kg (H22 [4]) was 52.5% and the Activity (MCF7 [5]) was 7.68%. The Activity (MCF7 [6]) was 6.67%, the Activity (MCF7 [7]) was 63.35% and the Activity (MCF7 [8]) was “inactive”. For the same molecule, the Activity (MCF7 [9]) was 19.47%, the Activity (MCF7 [10]) was 67.64% and the Activity (MCF7 [11]) was “Dose-dependent effect”. For the same molecule, the Activity (MCF7 [12]) was 5.51%, the Activity (MCF7 [13]) was 18.3% and the IC50 (MGC-803) was 2200 nM. For the same molecule, the Activity (MCF7 [14]) was 15.9%, the Activity (MCF7 [15]) was 24.7% and the Activity (H22 [16]) was “Active”. It also gave an Activity (MCF7 [17]) of 0.649%, an Activity (MCF7 [18]) of 15.71% and a viability at 1 µM (MCF7 [19]) of 72%. For the same molecule, the IC50 (K562) was 690 nM, the Activity (MCF7 [20]) was 2.74% and the inhibition (MCF7 [21]) was “Active”. The Activity (MCF7 [22]) was “Dose-dependent effect”, the Activity (MCF7 [23]) was 17.71% and the Activity (MCF7 [24]) was 14.06%. The Activity (KB 3-1) was “Active”.
